Laboratory results: ChEMBL document CHEMBL5058577, “EUbOPEN Chemogenomics Library 2 (Multiplex)” (2022)

Test system: HEK-293T
Assay: Multiplex assay against HEK293T
Format: toxicity, cell-based
Conditions: human
Method in brief: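 Live cells were stained at seeding with Hoechst33342, BioTracker Green Microtubule Cytoskeleton Dye, MitoTracker Red and Annexin V Alexa Fluor 680, then imaged on a CQ1 microscope at 37°C and 5% CO2 after compound addition. CellPathfinder machine-learning gating split cells into Hoechst high-intensity objects or normal cells. Normal cells were split into healthy, pyknosed or fragmented nuclei, and pyknosed cells into mitotic or apoptotic. Tubulin, mitochondrial-mass and membrane-permeability phenotypes are per cents of healthy-nucleus cells.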

[1] = 12 h, 1 µM, compound concentration 1 uM, replicate 1
[2] = 12 h, 1 µM, compound concentration 1 uM, replicate 2
[3] = 12 h, 10 µM, compound concentration 10 uM, replicate 1
[4] = 12 h, 10 µM, compound concentration 10 uM, replicate 2
[5] = 24 h, 1 µM, compound concentration 1 uM, replicate 1
[6] = 24 h, 1 µM, compound concentration 1 uM, replicate 2
[7] = 24 h, 10 µM, compound concentration 10 uM, replicate 1
[8] = 24 h, 10 µM, compound concentration 10 uM, replicate 2
[9] = 48 h, 1 µM, compound concentration 1 uM, replicate 1
[10] = 48 h, 1 µM, compound concentration 1 uM, replicate 2
[11] = 48 h, 10 µM, compound concentration 10 uM, replicate 1
[12] = 48 h, 10 µM, compound concentration 10 uM, replicate 2

SMILES: COCCn1c(C)c(C)s/c1=N\C(=O)C1C(C)(C)C1(C)C
- Population Apoptotic (%) [1]: 37%
- Population Fragmented Nuclei (%) [1]: 10%
- Population Healthy Nuclei (%) [1]: 77%
- Population Hoechst High Intensity Objects (%) [1]: 6%
- Population Membrane Permeable-Phenotype (%) [1]: 0%
- Population Mitochondria Different-Phenotype (%) [1]: 45%
- Population Mitotic Cells (%) [1]: 62%
- Population Normal (%) [1]: 93%
- Population Pyknosed Nuclei (%) [1]: 12%
- Population Tubulin-Different-Phenotype (%) [1]: 29%
- Total Cell Count [1]: 335
- Population Apoptotic (%) [2]: 41%
- Population Fragmented Nuclei (%) [2]: 5%
- Population Healthy Nuclei (%) [2]: 82%
- Population Hoechst High Intensity Objects (%) [2]: 4%
- Population Mitochondria Different-Phenotype (%) [2]: 77%
- Population Mitotic Cells (%) [2]: 58%
- Population Normal (%) [2]: 95%
- Population Tubulin-Different-Phenotype (%) [2]: 26%
- Total Cell Count [2]: 304
- Population Apoptotic (%) [3]: 77%
- Population Fragmented Nuclei (%) [3]: 33%
- Population Healthy Nuclei (%) [3]: 52%
- Population Hoechst High Intensity Objects (%) [3]: 18%
- Population Membrane Permeable-Phenotype (%) [3]: 0%
- Population Mitochondria Different-Phenotype (%) [3]: 91%
- Population Mitotic Cells (%) [3]: 22%
- Population Normal (%) [3]: 81%
- Population Pyknosed Nuclei (%) [3]: 13%
- Population Tubulin-Different-Phenotype (%) [3]: 67%
- Total Cell Count [3]: 80
- Population Apoptotic (%) [4]: 53%
- Population Fragmented Nuclei (%) [4]: 8%
- Population Healthy Nuclei (%) [4]: 75%
- Population Hoechst High Intensity Objects (%) [4]: 11%
- Population Mitochondria Different-Phenotype (%) [4]: 72%
- Population Mitotic Cells (%) [4]: 46%
- Population Normal (%) [4]: 88%
- Population Pyknosed Nuclei (%) [4]: 16%
- Population Tubulin-Different-Phenotype (%) [4]: 38%
- Total Cell Count [4]: 315
- Population Apoptotic (%) [5]: 19%
- Population Fragmented Nuclei (%) [5]: 7%
- Population Healthy Nuclei (%) [5]: 81%
- Population Hoechst High Intensity Objects (%) [5]: 4%
- Population Membrane Permeable-Phenotype (%) [5]: 0%
- Population Mitochondria Different-Phenotype (%) [5]: 26%
- Population Mitotic Cells (%) [5]: 80%
- Population Normal (%) [5]: 95%
- Population Pyknosed Nuclei (%) [5]: 11%
- Population Tubulin-Different-Phenotype (%) [5]: 20%
- Total Cell Count [5]: 447
- Population Apoptotic (%) [6]: 35%
- Population Fragmented Nuclei (%) [6]: 8%
- Population Hoechst High Intensity Objects (%) [6]: 7%
- Population Mitochondria Different-Phenotype (%) [6]: 47%
- Population Mitotic Cells (%) [6]: 64%
- Population Normal (%) [6]: 92%
- Population Pyknosed Nuclei (%) [6]: 10%
- Population Tubulin-Different-Phenotype (%) [6]: 17%
- Total Cell Count [6]: 383
- Population Apoptotic (%) [7]: 71%
- Population Fragmented Nuclei (%) [7]: 30%
- Population Healthy Nuclei (%) [7]: 61%
- Population Hoechst High Intensity Objects (%) [7]: 15%
- Population Membrane Permeable-Phenotype (%) [7]: 0%
- Population Mitochondria Different-Phenotype (%) [7]: 53%
- Population Mitotic Cells (%) [7]: 28%
- Population Normal (%) [7]: 84%
- Population Pyknosed Nuclei (%) [7]: 8%
- Population Tubulin-Different-Phenotype (%) [7]: 36%
- Total Cell Count [7]: 101
- Population Apoptotic (%) [8]: 45%
- Population Fragmented Nuclei (%) [8]: 11%
- Population Healthy Nuclei (%) [8]: 75%
- Population Hoechst High Intensity Objects (%) [8]: 7%
- Population Mitochondria Different-Phenotype (%) [8]: 62%
- Population Mitotic Cells (%) [8]: 54%
- Population Normal (%) [8]: 92%
- Population Pyknosed Nuclei (%) [8]: 13%
- Population Tubulin-Different-Phenotype (%) [8]: 30%
- Total Cell Count [8]: 376
- Population Apoptotic (%) [9]: 20%
- Population Fragmented Nuclei (%) [9]: 13%
- Population Healthy Nuclei (%) [9]: 75%
- Population Hoechst High Intensity Objects (%) [9]: 3%
- Population Membrane Permeable-Phenotype (%) [9]: 0%
- Population Mitochondria Different-Phenotype (%) [9]: 22%
- Population Mitotic Cells (%) [9]: 79%
- Population Normal (%) [9]: 96%
- Population Pyknosed Nuclei (%) [9]: 11%
- Population Tubulin-Different-Phenotype (%) [9]: 14%
- Total Cell Count [9]: 649
- Population Apoptotic (%) [10]: 45%
- Population Fragmented Nuclei (%) [10]: 11%
- Population Healthy Nuclei (%) [10]: 81%
- Population Mitochondria Different-Phenotype (%) [10]: 31%
- Population Mitotic Cells (%) [10]: 55%
- Population Normal (%) [10]: 97%
- Population Pyknosed Nuclei (%) [10]: 7%
- Population Tubulin-Different-Phenotype (%) [10]: 12%
- Total Cell Count [10]: 567
- Population Apoptotic (%) [11]: 60%
- Population Fragmented Nuclei (%) [11]: 18%
- Population Healthy Nuclei (%) [11]: 73%
- Population Hoechst High Intensity Objects (%) [11]: 2%
- Population Membrane Permeable-Phenotype (%) [11]: 2%
- Population Mitochondria Different-Phenotype (%) [11]: 30%
- Population Mitotic Cells (%) [11]: 40%
- Population Normal (%) [11]: 97%
- Population Pyknosed Nuclei (%) [11]: 8%
- Population Tubulin-Different-Phenotype (%) [11]: 31%
- Total Cell Count [11]: 191
- Population Apoptotic (%) [12]: 38%
- Population Fragmented Nuclei (%) [12]: 13%
- Population Healthy Nuclei (%) [12]: 79%
- Population Hoechst High Intensity Objects (%) [12]: 4%
- Population Membrane Permeable-Phenotype (%) [12]: 0%
- Population Mitochondria Different-Phenotype (%) [12]: 46%
- Population Mitotic Cells (%) [12]: 61%
- Population Normal (%) [12]: 95%
- Population Pyknosed Nuclei (%) [12]: 6%
- Population Tubulin-Different-Phenotype (%) [12]: 24%
- Total Cell Count [12]: 493

SMILES: O=C(O)CCC/C=C\CC1C(O)CC(O)C1/C=C/C(O)COc1cccc(Cl)c1 (configuration not stated) [CLOPROSTENOL]
- Population Apoptotic (%) [1]: 31%
- Population Fragmented Nuclei (%) [1]: 7%
- Population Healthy Nuclei (%) [1]: 81%
- Population Hoechst High Intensity Objects (%) [1]: 9%
- Population Membrane Permeable-Phenotype (%) [1]: 0%
- Population Mitochondria Different-Phenotype (%) [1]: 44%
- Population Mitotic Cells (%) [1]: 68%
- Population Normal (%) [1]: 90%
- Population Pyknosed Nuclei (%) [1]: 10%
- Population Tubulin-Different-Phenotype (%) [1]: 35%
- Total Cell Count [1]: 458
- Population Apoptotic (%) [2]: 40%
- Population Fragmented Nuclei (%) [2]: 6%
- Population Healthy Nuclei (%) [2]: 80%
- Population Hoechst High Intensity Objects (%) [2]: 7%
- Population Mitochondria Different-Phenotype (%) [2]: 56%
- Population Mitotic Cells (%) [2]: 59%
- Population Normal (%) [2]: 92%
- Population Pyknosed Nuclei (%) [2]: 13%
- Population Tubulin-Different-Phenotype (%) [2]: 23%
- Total Cell Count [2]: 341
- Population Apoptotic (%) [3]: 45%
- Population Fragmented Nuclei (%) [3]: 7%
- Population Healthy Nuclei (%) [3]: 77%
- Population Hoechst High Intensity Objects (%) [3]: 6%
- Population Membrane Permeable-Phenotype (%) [3]: 0%
- Population Mitochondria Different-Phenotype (%) [3]: 63%
- Population Mitotic Cells (%) [3]: 54%
- Population Normal (%) [3]: 93%
- Population Pyknosed Nuclei (%) [3]: 14%
- Population Tubulin-Different-Phenotype (%) [3]: 41%
- Total Cell Count [3]: 395
- Population Apoptotic (%) [4]: 51%
- Population Fragmented Nuclei (%) [4]: 8%
- Population Hoechst High Intensity Objects (%) [4]: 13%
- Population Mitochondria Different-Phenotype (%) [4]: 68%
- Population Mitotic Cells (%) [4]: 48%
- Population Normal (%) [4]: 86%
- Population Tubulin-Different-Phenotype (%) [4]: 37%
- Total Cell Count [4]: 357
- Population Apoptotic (%) [5]: 22%
- Population Fragmented Nuclei (%) [5]: 11%
- Population Healthy Nuclei (%) [5]: 76%
- Population Hoechst High Intensity Objects (%) [5]: 7%
- Population Membrane Permeable-Phenotype (%) [5]: 1%
- Population Mitochondria Different-Phenotype (%) [5]: 25%
- Population Mitotic Cells (%) [5]: 77%
- Population Normal (%) [5]: 92%
- Population Pyknosed Nuclei (%) [5]: 11%
- Population Tubulin-Different-Phenotype (%) [5]: 28%
- Total Cell Count [5]: 612
- Population Apoptotic (%) [6]: 34%
- Population Fragmented Nuclei (%) [6]: 7%
- Population Healthy Nuclei (%) [6]: 83%
- Population Hoechst High Intensity Objects (%) [6]: 5%
- Population Membrane Permeable-Phenotype (%) [6]: 0%
- Population Mitochondria Different-Phenotype (%) [6]: 37%
- Population Mitotic Cells (%) [6]: 65%
- Population Normal (%) [6]: 94%
- Population Pyknosed Nuclei (%) [6]: 9%
- Population Tubulin-Different-Phenotype (%) [6]: 16%
- Total Cell Count [6]: 477
- Population Apoptotic (%) [7]: 46%
- Population Fragmented Nuclei (%) [7]: 10%
- Population Healthy Nuclei (%) [7]: 78%
- Population Hoechst High Intensity Objects (%) [7]: 7%
- Population Membrane Permeable-Phenotype (%) [7]: 0%
- Population Mitochondria Different-Phenotype (%) [7]: 46%
- Population Mitotic Cells (%) [7]: 54%
- Population Normal (%) [7]: 92%
- Population Pyknosed Nuclei (%) [7]: 10%
- Population Tubulin-Different-Phenotype (%) [7]: 35%
- Total Cell Count [7]: 490
- Population Fragmented Nuclei (%) [8]: 12%
- Population Hoechst High Intensity Objects (%) [8]: 11%
- Population Mitochondria Different-Phenotype (%) [8]: 55%
- Population Mitotic Cells (%) [8]: 53%
- Population Normal (%) [8]: 88%
- Population Pyknosed Nuclei (%) [8]: 9%
- Population Tubulin-Different-Phenotype (%) [8]: 31%
- Total Cell Count [8]: 483
- Population Apoptotic (%) [9]: 20%
- Population Fragmented Nuclei (%) [9]: 15%
- Population Healthy Nuclei (%) [9]: 77%
- Population Hoechst High Intensity Objects (%) [9]: 4%
- Population Membrane Permeable-Phenotype (%) [9]: 1%
- Population Mitochondria Different-Phenotype (%) [9]: 15%
- Population Mitotic Cells (%) [9]: 79%
- Population Normal (%) [9]: 95%
- Population Pyknosed Nuclei (%) [9]: 6%
- Population Tubulin-Different-Phenotype (%) [9]: 15%
- Total Cell Count [9]: 956
- Population Apoptotic (%) [10]: 28%
- Population Fragmented Nuclei (%) [10]: 13%
- Population Healthy Nuclei (%) [10]: 81%
- Population Hoechst High Intensity Objects (%) [10]: 5%
- Population Mitochondria Different-Phenotype (%) [10]: 20%
- Population Mitotic Cells (%) [10]: 71%
- Population Normal (%) [10]: 94%
- Population Pyknosed Nuclei (%) [10]: 5%
- Population Tubulin-Different-Phenotype (%) [10]: 11%
- Total Cell Count [10]: 703
- Population Apoptotic (%) [11]: 33%
- Population Fragmented Nuclei (%) [11]: 16%
- Population Healthy Nuclei (%) [11]: 76%
- Population Hoechst High Intensity Objects (%) [11]: 7%
- Population Membrane Permeable-Phenotype (%) [11]: 0%
- Population Mitochondria Different-Phenotype (%) [11]: 32%
- Population Mitotic Cells (%) [11]: 66%
- Population Normal (%) [11]: 92%
- Population Pyknosed Nuclei (%) [11]: 6%
- Population Tubulin-Different-Phenotype (%) [11]: 18%
- Total Cell Count [11]: 659
- Population Apoptotic (%) [12]: 25%
- Population Fragmented Nuclei (%) [12]: 18%
- Population Healthy Nuclei (%) [12]: 75%
- Population Hoechst High Intensity Objects (%) [12]: 6%
- Population Membrane Permeable-Phenotype (%) [12]: 1%
- Population Mitochondria Different-Phenotype (%) [12]: 25%
- Population Mitotic Cells (%) [12]: 74%
- Population Normal (%) [12]: 93%
- Population Pyknosed Nuclei (%) [12]: 5%
- Total Cell Count [12]: 731
